Source: ChEMBL document CHEMBL1125672, “2-acetylpyridine thiosemicarbazones. 13. Derivatives with antifilarial activity” (1991)

Assays:
Assay type in all cases: functional
Onchocerca gutturosa [1] = assay: Mean motility score for treated Onchocerca gutturosa involving LLCMK2 feeder cells at a concentration of 1.95*10e-8 M at 48 h
How it was run: (§1)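 One male O. gutturosa per well over LLCMK2 feeder cells in MEM with 10% heat-inactivated FCS, antibiotics and bicarbonate, 5% CO2; compound introduced in DMSO (≤0.016%, equal DMSO in controls). Motility scored 0 (immotile) to 10 (maximal control activity) every 30 min to 4.5 h, then at 1, 2, 3, 4 and 7 days.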

Onchocerca gutturosa [2] = assay: Mean motility score for treated Onchocerca gutturosa involving LLCMK2 feeder cells at a concentration of 1.95*10e-8 M at 0.5 h; how it was run: as §1
Onchocerca gutturosa [3] = assay: Mean motility score for treated Onchocerca gutturosa involving LLCMK2 feeder cells at a concentration of 3.05*10e-8 M at 0.5 h; how it was run: as §1
Onchocerca gutturosa [4] = assay: Mean motility score for treated Onchocerca gutturosa involving LLCMK2 feeder cells at a concentration of 3.05*10e-8 M at 1 h; how it was run: as §1
Onchocerca gutturosa [5] = assay: Mean motility score for treated Onchocerca gutturosa involving LLCMK2 feeder cells at a concentration of 3.05*10e-8 M at […]; how it was run: as §1
Onchocerca gutturosa [6] = assay: Mean motility score for treated Onchocerca gutturosa involving LLCMK2 feeder cells at a concentration of 3.05*10e-8 M at 2.5 h; conditions: in the assay text read “3.05*10e-9 M” for “3.05*10e-8 M”; how it was run: as §1
Onchocerca gutturosa [7] = assay: Colorimetric quantification of male Onchocerca gutturosa viability, expressed as % inhibition of formazan formation at 4.88*10e-8M conc. by using tetrazolium Dye MTT assay
How it was run: (§2)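 Single intact male O. gutturosa, cultured with LLCMK2 feeder cells in MEM + 10% heat-inactivated FCS (5% CO2), drug added from DMSO (≤0.016% DMSO in controls). MTT read after 168 h: worm in 0.5 mg/mL MTT, 30 min at 36.5 °C, formazan solubilized in DMSO 1 h at room temperature, absorbance 490 nm vs DMSO blank.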

Onchocerca gutturosa [8] = assay: Mean motility score for treated Onchocerca gutturosa involving LLCMK2 feeder cells at a concentration of 3.1*10e-6 M at 168 h
How it was run: (§3)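 Single male O. gutturosa worms (obtained following abattoir slaughter) per well in Eagle's MEM with 10% heat-inactivated fetal calf serum, penicillin, streptomycin, amphotericin B and bicarbonate, over LLCMK2 feeder cells, 5% CO2 in air. Drug dissolved in DMSO; controls received matched DMSO ≤0.016%. Motility scored 0 (immotile) to 10 (maximum control activity) every 30 min to 4.5 h, then days 1, 2, 3, 4, 7.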

Onchocerca gutturosa [9] = assay: Mean motility score for treated Onchocerca gutturosa involving LLCMK2 feeder cells at a concentration of 4.88*10e-8M at 1 h; how it was run: as §3
Onchocerca gutturosa [10] = assay: Mean motility score for treated Onchocerca gutturosa involving LLCMK2 feeder cells at a concentration of 4.88*10e-8M at 1.5 h; how it was run: as §3
Onchocerca gutturosa [11] = assay: Mean motility score for treated Onchocerca gutturosa involving LLCMK2 feeder cells at a concentration of 4.88*10e-8M at 2.5 h; how it was run: as §3
Onchocerca gutturosa [12] = assay: Mean motility score for treated Onchocerca gutturosa involving LLCMK2 feeder cells at a concentration of 4.88*10e-8M at 4 h; how it was run: as §3
Onchocerca gutturosa [13] = assay: Mean motility score for treated Onchocerca gutturosa involving LLCMK2 feeder cells at a concentration of 4.88*10e-8M at 48 h; how it was run: as §3
Onchocerca gutturosa [14] = assay: Mean motility score for treated Onchocerca gutturosa involving LLCMK2 feeder cells at a concentration of 4.88*10e-8M at 96 h; how it was run: as §3
Onchocerca gutturosa [15] = assay: Mean motility score for treated Onchocerca gutturosa involving LLCMK2 feeder cells at a concentration of 3.1*10e-6 M at 4.5 h; how it was run: as §3
Onchocerca gutturosa [16] = assay: Mean motility score for treated Onchocerca gutturosa involving LLCMK2 feeder cells at a concentration of 3.1*10e-6 M at 2.5 h; how it was run: as §3
Onchocerca gutturosa [17] = assay: Mean motility score for treated Onchocerca gutturosa involving LLCMK2 feeder cells at a concentration of 3.1*10e-6 M at 3 h; how it was run: as §3
Onchocerca gutturosa [18] = assay: Mean motility score for treated Onchocerca gutturosa involving LLCMK2 feeder cells at a concentration of 3.1*10e-6 M at 3.5 h; how it was run: as §3
Onchocerca gutturosa [19] = assay: Mean motility score for treated Onchocerca gutturosa involving LLCMK2 feeder cells at a concentration of 1.95*10e-8 M at 1.5 h; how it was run: as §1
Acanthocheilonema viteae = assay: anti-filarial Activity was measured against Acanthocheilonema viteae in jirds at 100 mg/kg/day(5 days) dose
How it was run: (§4)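 Jirds with established B. pahangi or A. viteae infections were given drug once daily for 5 days by subcutaneous injection, at the maximum tolerated dose and, where supply allowed, graded lower doses. Tolerance was first checked in noninfected jirds with a single 200 mg/kg oral or subcutaneous dose, watching 72 h for excessive weight loss or death. Macrofilarial suppression was the read-out.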

Brugia pahangi [20] = assay: anti-filarial Activity was measured against Brugia pahangi in jirds at 100 mg/kg/day(5 days) dose; how it was run: as §4
Brugia pahangi [21] = assay: anti-filarial Activity was measured against Brugia pahangi in jirds at 50 mg/kg/day(5 days) dose; how it was run: as §4
Onchocerca gutturosa [22] = assay: Colorimetric quantification of male Onchocerca gutturosa viability, expressed as % inhibition of formazan formation at 1.21*10e-8M conc. by using tetrazolium Dye MTT assay; how it was run: as §2
Onchocerca gutturosa [23] = assay: Colorimetric quantification of male Onchocerca gutturosa viability, expressed as % inhibition of formazan formation at 1.94*10e-7M conc. by using tetrazolium Dye MTT assay; how it was run: as §2
Onchocerca gutturosa [24] = assay: Mean motility score for treated Onchocerca gutturosa involving LLCMK2 feeder cells at a concentration of 1.21*10e-8M at 2 h; how it was run: as §1
Onchocerca gutturosa [25] = assay: Mean motility score for treated Onchocerca gutturosa involving LLCMK2 feeder cells at a concentration of 3.05*10e-9 M at 1.5 h; how it was run: as §1
Onchocerca gutturosa [26] = assay: Mean motility score for treated Onchocerca gutturosa involving LLCMK2 feeder cells at a concentration of 3.05*10e-9 M at 2.5 h; how it was run: as §3
Onchocerca gutturosa [27] = assay: Mean motility score for treated Onchocerca gutturosa involving LLCMK2 feeder cells at a concentration of 1.21*10e-8M at 48 h; how it was run: as §1
Onchocerca gutturosa [28] = assay: Mean motility score for treated Onchocerca gutturosa involving LLCMK2 feeder cells at a concentration of 1.21*10e-8M at 72 h; how it was run: as §1
Onchocerca gutturosa [29] = assay: Mean motility score for treated Onchocerca gutturosa involving LLCMK2 feeder cells at a concentration of 1.94*10e-7M at 1 h; how it was run: as §1
Onchocerca gutturosa [30] = assay: Mean motility score for treated Onchocerca gutturosa involving LLCMK2 feeder cells at a concentration of 1.94*10e-7M at 1.5 h; how it was run: as §1
Onchocerca gutturosa [31] = assay: Mean motility score for treated Onchocerca gutturosa involving LLCMK2 feeder cells at a concentration of 1.94*10e-7M at 24 h; how it was run: as §1
Onchocerca gutturosa [32] = assay: Mean motility score for treated Onchocerca gutturosa involving LLCMK2 feeder cells at a concentration of 1.94*10e-7M at 48 h; how it was run: as §1
Onchocerca gutturosa [33] = assay: Mean motility score for treated Onchocerca gutturosa involving LLCMK2 feeder cells at a concentration of 1.94*10e-7M at 72 h; how it was run: as §1
Onchocerca gutturosa [34] = assay: Mean motility score for treated Onchocerca gutturosa involving LLCMK2 feeder cells at a concentration of 1.94*10e-7M at 96 h; how it was run: as §1

Structure (SMILES): C/C(=N\NC(=S)N1CCCCCC1)c1ccccn1
- Motility (Onchocerca gutturosa [1]): 2.5
- Motility (Onchocerca gutturosa [2]): 8.8
- Motility (Onchocerca gutturosa [3]): 9.8
- Motility (Onchocerca gutturosa [4]): 9
- Motility (Onchocerca gutturosa [5]): 8.5
- Motility (Onchocerca gutturosa [6]): 8.3
- Inhibition (Onchocerca gutturosa [7]): 31.7%
- Motility (Onchocerca gutturosa [8]): 0
- Motility (Onchocerca gutturosa [9]): 9
- Motility (Onchocerca gutturosa [10]): 8.5
- Motility (Onchocerca gutturosa [11]): 8.3
- Motility (Onchocerca gutturosa [12]): 8.8
- Motility (Onchocerca gutturosa [13]): 4
- Motility (Onchocerca gutturosa [14]): 1.5
- Motility (Onchocerca gutturosa [15]): 9.5
- Motility (Onchocerca gutturosa [16]): 8.5
- Motility (Onchocerca gutturosa [17]): 9.3
- Motility (Onchocerca gutturosa [18]): 9
- Motility (Onchocerca gutturosa [19]): 9.5

Structure (SMILES): C/C(=N\NC(S)=Nc1ccccc1N)c1ccccn1
- Suppression (Acanthocheilonema viteae): 100%
- Suppression (Brugia pahangi [20]): 100%
- Suppression (Brugia pahangi [21]): 100%
- Inhibition (Onchocerca gutturosa [22]): 27.9%
- Inhibition (Onchocerca gutturosa [23]): 84.8%
- Motility (Onchocerca gutturosa [24]): 3.3
- Motility (Onchocerca gutturosa [25]): 8.3
- Motility (Onchocerca gutturosa [26]): 7.5
- Motility (Onchocerca gutturosa [27]): 7.3
- Motility (Onchocerca gutturosa [28]): 6.8
- Motility (Onchocerca gutturosa [29]): 9.8
- Motility (Onchocerca gutturosa [30]): 8
- Motility (Onchocerca gutturosa [31]): 8
- Motility (Onchocerca gutturosa [32]): 4
- Motility (Onchocerca gutturosa [33]): 1.5
- Motility (Onchocerca gutturosa [34]): 1.8
